Laboratory results from ChEMBL document CHEMBL1122377, “Nitrogen bridgehead compounds. 38. New antiallergic 4H-pyrido[1,2-a]pyrimidin-4-ones. 3” (1983).

How the values were obtained:
Rattus norvegicus [1] = assay: Antiallergic activity after intravenous administration using rat reaginic passive cutaneous anaphylaxis (PCA) test.; type: functional; conditions: for ED50: Rattus norvegicus, iv, read-out: ID50 (the source's name)
Summary of the method: (§1)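 Inhibition in the rat reaginic PCA test after dosing; significance of each value judged by Student's t test.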

Rattus norvegicus [2] = assay: Antiallergic activity after os administration using rat reaginic passive cutaneous anaphylaxis (PCA) test; insignificant activity; per os 10e3 umol/kg exhibited 31% protection; type: functional
Rattus norvegicus [3] = assay: Antiallergic activity after iv administration using rat reaginic passive cutaneous anaphylaxis (PCA) test;Compound is toxic at 100 umol/kg.
Rattus norvegicus [4] = assay: Antiallergic activity after os administration using rat reaginic passive cutaneous anaphylaxis (PCA) test.; type: functional; conditions: for ED50: read-out: ID50 (the source's name); summary of the method: as §1
Rattus norvegicus [5] = assay: Antiallergic activity after iv administration using rat reaginic passive cutaneous anaphylaxis (PCA) test;ins means insoluble.

Compound	ED50 (Rattus norvegicus [1]) [µmol/kg]	further results
C[C@@H]1CC=C(Nc2ccccc2)c2ncc(C(=O)O)c(=O)n21	100	–
CC1CCCc2ncc(C(=O)O)c(=O)n21 (stereo unspecified)	240	–
CC1CC=C(Nc2ccccc2)c2ncc(C(=O)O)c(=O)n21 (stereo unspecified)	2.1	–
CCc1nc2n(c(=O)c1C(=O)O)C(C)CC/C2=N\O (stereo unspecified)	> 100	–
CC(=O)c1cccc(NC2=CCC(C)n3c2ncc(C(=O)O)c3=O)c1 (stereo unspecified)	0.36	–
CCO/N=C1\CCC(C)n2c1ncc(C(=O)O)c2=O (stereo unspecified)	24.3	–
CC1CC=C(Nc2ccc(F)cc2)c2ncc(C(=O)O)c(=O)n21 (stereo unspecified)	8.6	–
CC1CC=C(Nc2cccc(F)c2)c2ncc(C(=O)O)c(=O)n21 (stereo unspecified)	1.4	–
C[C@H]1CC=C(Nc2ccccc2)c2ncc(C(=O)O)c(=O)n21	1.2	–
Cc1cccc(NC2=CCC(C)n3c2ncc(C(=O)O)c3=O)c1 (stereo unspecified)	0.74	–
CCO/N=C1\CCC(C)n2c1ncc(C(=O)OCC)c2=O (stereo unspecified)	41.2	–
CCOC(=O)c1cnc2n(c1=O)C(C)CCC2C(=O)Nc1ccccc1 (stereo unspecified)	–	Activity (Rattus norvegicus [2]): 31%
CC1CCC(C(=O)Nc2ccccc2)c2ncc(C(=O)O)c(=O)n21 (stereo unspecified)	0.56	–
CC1CCC(=NNc2ccccc2)c2ncc(C(=O)O)c(=O)n21 (stereo in doubt; 2)	0.6	–
CCOC(=O)c1cnc2n(c1=O)C(C)CC/C2=N\O (stereo unspecified)	100	–
CC1CC=C(Nc2cccc(I)c2)c2ncc(C(=O)O)c(=O)n21 (stereo unspecified)	–	ID50 (Rattus norvegicus [3]): 10 µmol/kg
CC1CC=C(Nc2ccccc2C(=O)O)c2ncc(C(=O)O)c(=O)n21 (stereo unspecified)	0.66	–

Compound	ED50 (Rattus norvegicus [1]) [µmol/kg]	further results
CC1CC=C(Nc2cccc(C(=O)O)c2)c2ncc(C(=O)O)c(=O)n21 (stereo unspecified)	0.62	ED50 (Rattus norvegicus [4]): 92.6 µmol/kg
CC1CCC(C(=O)N(C)C)c2ncc(C(=O)O)c(=O)n21 (stereo unspecified)	–	ID50 (Rattus norvegicus [5]): Insoluble
CC1CC=C(Nc2ccc(C(=O)O)cc2)c2ncc(C(=O)O)c(=O)n21 (stereo unspecified)	3.5	ED50 (Rattus norvegicus [4]): 277 µmol/kg
CC1CC=C(Nc2cccc(Br)c2)c2ncc(C(=O)O)c(=O)n21 (stereo unspecified)	–	ID50 (Rattus norvegicus [3]): 10 µmol/kg
CC1CC/C(=N\N)c2ncc(C(=O)O)c(=O)n21 (stereo unspecified)	42	–
CC1CC=C(Nc2ccc3ccccc3c2)c2ncc(C(=O)O)c(=O)n21 (stereo unspecified)	–	ED50 (Rattus norvegicus [4]): 30.8 µmol/kg
O=C(O)c1cc(=O)c2c(OCC(O)COc3cccc4oc(C(=O)O)cc(=O)c34)cccc2o1 [CROMOLYN SODIUM]	1	–
CC1CC/C(=N\O)c2ncc(C(=O)O)c(=O)n21 (stereo unspecified)	19.4	–
CC1CCC(=NNc2ccccc2)c2ncc(C(=O)O)c(=O)n21 (stereo in doubt)	–	ID50 (Rattus norvegicus [1]): 0.3 µM/kg
CC1CCC(/C=N/c2ccccc2)=C2NC=C(C(=O)O)C(=O)N21 (stereo unspecified)	–	Activity (Rattus norvegicus [4]): 47%
CC1CC=C(Nc2ccc(O)cc2)c2ncc(C(=O)O)c(=O)n21 (stereo unspecified)	2.93	ED50 (Rattus norvegicus [4]): 100 µmol/kg
Cc1nc2n(c(=O)c1C(=O)O)C(C)CC/C2=N\O (stereo unspecified)	> 100	–
CC1CCC(Nc2ccccc2)c2ncc(C(=O)O)c(=O)n21 (stereo unspecified)	–	ID50 (Rattus norvegicus [5]): Insoluble
Cc1ccccc1NC1=CCC(C)n2c1ncc(C(=O)O)c2=O (stereo unspecified)	5.4	–
CC1CC=C(N(C)c2ccccc2)c2ncc(C(=O)O)c(=O)n21 (stereo unspecified)	> 100	–
CC1CCC(/C(S)=N/c2ccccc2)c2ncc(C(=O)O)c(=O)n21 (stereo unspecified)	9.1	–
